Results from ChEMBL document CHEMBL1158827, “Free-radical-scavenging and xanthine oxidase inhibitory constituents from Stereospermum personatum” (J Nat Prod, 2005).
The source made the active and inactive calls. No cut-off for these calls is given here.

What was measured:
[1] = target: T1, Xanthine dehydrogenase/oxidase (Homo sapiens, UniProt P47989); test: Inhibition of xanthine oxidase at 132 uM
[2] = Antioxidant activity assessed as DPPH scavenging activity; format: functional
Method in brief: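 SC50 is the concentration scavenging 50% of the DPPH free radical under the assay conditions. It was obtained by linear regression over at least five concentrations, each in triplicate, and reported as the mean.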

[3] = Antioxidant activity assessed as DPPH scavenging activity at 50 ug/ml; format: functional
Method in brief: (§1)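 Single-concentration screen at 50 µg/mL. Samples showing less than 10% activity at this level were not carried forward to IC50 or SC50 determination.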

[4] = target: T1, Xanthine dehydrogenase/oxidase; test: Inhibition of xanthine oxidase at 50 ug/ml; method in brief: as §1
[5] = target: T1, Xanthine dehydrogenase/oxidase; test: Inhibition of xanthine oxidase

T1 sequence (P47989 whole entry): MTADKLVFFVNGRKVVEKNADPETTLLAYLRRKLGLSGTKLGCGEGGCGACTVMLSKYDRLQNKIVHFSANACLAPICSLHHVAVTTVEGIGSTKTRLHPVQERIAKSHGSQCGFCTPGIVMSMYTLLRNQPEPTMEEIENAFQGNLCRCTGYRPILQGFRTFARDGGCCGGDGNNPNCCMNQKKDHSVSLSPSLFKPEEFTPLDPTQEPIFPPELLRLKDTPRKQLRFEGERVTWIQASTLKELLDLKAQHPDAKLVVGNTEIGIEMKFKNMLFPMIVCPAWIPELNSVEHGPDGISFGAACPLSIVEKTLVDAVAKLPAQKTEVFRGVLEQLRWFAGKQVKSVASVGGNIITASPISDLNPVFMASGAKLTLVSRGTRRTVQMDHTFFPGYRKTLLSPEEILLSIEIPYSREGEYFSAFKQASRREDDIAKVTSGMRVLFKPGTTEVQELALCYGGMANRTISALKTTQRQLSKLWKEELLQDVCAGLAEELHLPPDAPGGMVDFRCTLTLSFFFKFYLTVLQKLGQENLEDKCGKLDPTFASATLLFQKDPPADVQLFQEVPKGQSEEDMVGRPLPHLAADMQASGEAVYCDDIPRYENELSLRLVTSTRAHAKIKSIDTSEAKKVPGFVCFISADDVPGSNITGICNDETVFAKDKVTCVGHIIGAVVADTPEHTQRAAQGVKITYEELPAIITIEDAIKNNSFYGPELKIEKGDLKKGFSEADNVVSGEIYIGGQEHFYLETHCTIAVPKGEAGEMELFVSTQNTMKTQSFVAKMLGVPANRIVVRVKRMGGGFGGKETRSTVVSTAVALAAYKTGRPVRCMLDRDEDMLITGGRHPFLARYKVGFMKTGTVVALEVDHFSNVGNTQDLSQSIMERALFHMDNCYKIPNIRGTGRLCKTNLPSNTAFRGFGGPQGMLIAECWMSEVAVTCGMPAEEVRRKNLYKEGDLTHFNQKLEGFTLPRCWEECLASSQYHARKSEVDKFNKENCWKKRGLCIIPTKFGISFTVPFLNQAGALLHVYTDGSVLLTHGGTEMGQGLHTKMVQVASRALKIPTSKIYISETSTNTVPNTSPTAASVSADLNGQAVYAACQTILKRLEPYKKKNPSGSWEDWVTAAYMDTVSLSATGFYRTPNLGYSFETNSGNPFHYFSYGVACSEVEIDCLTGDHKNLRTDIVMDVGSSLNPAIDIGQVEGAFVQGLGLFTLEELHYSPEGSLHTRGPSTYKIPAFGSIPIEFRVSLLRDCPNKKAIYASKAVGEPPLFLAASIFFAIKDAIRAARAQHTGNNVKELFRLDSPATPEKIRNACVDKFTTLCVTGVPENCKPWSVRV

Row | Compound | inhibition at 132 µM [1] | SC50 [2] | Activity [3] | Activity [4] | IC50 [5]
1 | COc1cc(C[C@]2(O)CO[C@@H](c3ccc(O)c(OC)c3)[C@@H]2CO)ccc1O [OLIVIL] | 23.6% | 15.1 µM | – | – | –
2 | CC(=O)CCc1ccc2c(c1C)C(=O)c1ccccc1C2=O [STEREQUINONE F] | – | – | inactive | Not Active | –
3 | Cc1c(C)c2c(c(C)c1O)CCC(C)(C(=O)O)O2 (stereo not drawn) | – | 15.9 µM | – | – | –
4 | CC1=CCc2c1cc1c(c2C)C(=O)c2ccccc2C1=O [STEREQUINONE A] | – | – | inactive | Not Active | –
5 | COc1cc([C@H]2c3cc(O)c(OC)cc3C[C@@](O)(CO)[C@@H]2CO)ccc1O | – | 17.4 µM | – | – | 101 µM
6 | COc1cc(C[C@@H](CO)[C@H](CO)Cc2ccc(O)c(OC)c2)ccc1O [(+)-SECOISOLARICIRESINOL] | – | 12.5 µM | – | – | 213 µM
7 | COc1cc(COC/C=C/c2cc(OC)c(OC)c(OC)c2)ccc1O | – | 7.58 µM | – | Not Active | –
8 | COc1cc(/C=C/C(=O)O)ccc1O [FERULATE] | – | 32.5 µM | – | Not Active | –
9 | Cc1c(CCC(C)O)ccc2c1C(=O)c1ccccc1C2=O (stereo not drawn) [STEREQUINONE H] | – | – | inactive | Not Active | –
10 | COc1cc(C[C@@H]2COC[C@@H]2C(O)c2ccc(O)c(OC)c2)ccc1O (stereo partly drawn) | – | 15.2 µM | – | – | 111 µM
11 | COc1ccc2c(c1)C(=O)C1(O)C(=CC3=C(C)CCC3=C1C)C2=O (stereo not drawn) [STEREQUINONE I] | – | – | inactive | Not Active | –
12 | COc1ccc2c(c1)C(=O)c1c(ccc(CCC(C)=O)c1C)C2=O [STEREQUINONE G] | – | – | inactive | Not Active | –
